High-throughput results deposited in PubChem BioAssay by The Scripps Research Institute Molecular Screening Center.
HTRA1 inhibitor – HTRA1 serine protease inhibitors, primary screen, biochemical, fluorescence polarization, HTS; AID 504803, 2011; Q92743; inhibition, % at 5.96 µM; recombinant HTRA1, FP-rhodamine activity-based probe; 0.5% of 340,000 active; in the data active = inhibition above about 36%
rCAG RNA binder – binders of r(CAG) RNA repeats, primary screen, biochemical, fluorescence; r(CAG) RNA repeat, TO-PRO-1 dye displacement fluorescence; inhibition, % at 3 µM; 1.3% of 370,000 active;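 active = inhibition above the plate cutoff, the mean of all test compounds on that plate plus 3 SD, cut at about 35% in these data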;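 also: higher means more dye released from RNA so lower well fluorescence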
PRMT1 FP inh – PRMT1 methyltransferase inhibitors, primary screen, biochemical, fluorescence polarization | inhibition, % at 2.79 µM | AID 652257, 2013 | recombinant PRMT1, activity-based probe fluorescence polarization | 1.3% of 370,000 active | Protein arginine N-methyltransferase 1 (Homo sapiens), Q99873;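 active = inhibition above about 21% made by adding two undisclosed values, limit read from the data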
Target sequence (Q99873 whole entry, looked up): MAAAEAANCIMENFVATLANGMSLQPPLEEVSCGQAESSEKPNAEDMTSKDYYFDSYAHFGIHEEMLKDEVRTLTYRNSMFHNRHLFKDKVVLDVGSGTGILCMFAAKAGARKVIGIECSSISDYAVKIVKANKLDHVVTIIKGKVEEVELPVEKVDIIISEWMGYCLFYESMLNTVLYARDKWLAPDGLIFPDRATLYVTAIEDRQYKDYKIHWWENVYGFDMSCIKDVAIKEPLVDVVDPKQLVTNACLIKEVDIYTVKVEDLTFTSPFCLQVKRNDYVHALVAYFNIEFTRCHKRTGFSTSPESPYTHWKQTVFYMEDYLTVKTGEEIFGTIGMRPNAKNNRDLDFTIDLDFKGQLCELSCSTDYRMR
SIAE primary – human SIAE inhibitors, primary screen, biochemical, fluorescence polarization, FP-Rh probe, 1536-well HTS. SIAE FP-Rh probe binding. AID 1053197, 2014. inhibition, % at 9.66 µM. Sialate O-acetylesterase (Homo sapiens), Q9HAT2. 0.69% of 370,000 active;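 active = inhibition above a cutoff: mean of compounds within the control limits plus 3 SD of those, cut at about 17% in these data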
mABHD4 FP – ABHD4 inhibitors, primary screen, biochemical, fluorescence polarization, mouse | (Lyso)-N-acylphosphatidylethanolamine lipase (Mus musculus), Q8VD66 | purified mABHD4, FP-Rh probe fluorescence polarization | 0.54% of 370,000 active | inhibition, % at 8.92 µM | AID 720543, 2013;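 active = inhibition exceeding the mean over every tested compound plus 3 SD, cut at about 30% in these data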
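Assay system: mABHD4 protein; medium: HEPES pH 7.0, NaCl, Pluronic buffer; dosing: 8.92 µM, single dose; schedule: 45 min + 60 min at 25 °C; signal: FP readout, ex 525 nm / em 598 nm; read-out: normalized percent inhibition of probe labeling; repeats: single replicate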
PRMT1 confirm – PRMT1 methyltransferase inhibitors, confirmation, biochemical, fluorescence polarization, triplicate. shares compounds with PRMT1 FP inh. recombinant His-PRMT1, activity-based probe fluorescence polarization. inhibition, % at 2.79 µM. 42% of 3,300 active;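 active = mean inhibition across replicates above the hit cutoff derived for the earlier primary screen, cut at about 22% in these data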
Of the large screens only hits and unclear results are named; the others gave an inactive call (follow-up assays come after a bar, where shown). A selection: hits, their analogues and other compounds. The true share with any hit is near 3.3%.

COc1ccccc1C=C1C(=O)NC(=S)NC1=O	PRMT1 FP inh 30 | PRMT1 confirm 39
O=C1NC(=S)NC(=O)C1=Cc1cccn1-c1ccc(O)cc1	PRMT1 FP inh 42.4 | PRMT1 confirm 67.9
COc1ccc(/C=C2/C(=O)NC(=O)N(C3CCCCC3)C2=O)cc1CSc1ccccn1	PRMT1 FP inh 26 (no result: HTRA1 inhibitor) | PRMT1 confirm inactive
CC[n+]1c(/C=C/N(C)c2ccccc2)sc2ccc(Cl)cc21	PRMT1 FP inh 29.0 | PRMT1 confirm inactive
CCOC(=O)c1cc(CC)sc1/N=C/C1C(=O)NC(=S)NC1=O	PRMT1 FP inh 41.1 | PRMT1 confirm inactive
CCOC(=O)c1c(C)[nH]c(C(=O)C(C)N2CCCC2)c1C (configuration not stated)	none
CCCCn1c(=O)c(C=Nc2cccnc2Cl)c(O)n(CCCCl)c1=O	none
Cc1ccc2[nH]c3c(c2c1)CN(C(=O)CN1C[C@H]2C[C@@H](C1)c1cccc(=O)n1C2)CC3	PRMT1 FP inh 49.7 | PRMT1 confirm inactive
O=C(O)c1nonc1-c1nonc1C(=O)O	none
Cn1c(O)c(C(c2ccccn2)c2c(O)n(C)c(=S)n(C)c2=O)c(=O)n(C)c1=S	PRMT1 FP inh 27 | PRMT1 confirm inactive
CCOC(=O)CC(SP1(=S)OCC2(CCCCC2)CO1)C(=O)OCC (configuration not stated)	PRMT1 FP inh 25.2 | PRMT1 confirm inactive
CC(=O)OC1N=C(c2ccc(Cl)cc2)c2cc(Br)ccc2NC1=O (configuration not stated)	none
CN1C(=O)C(=Cc2c(OCc3cnc(Cl)s3)ccc3ccccc23)C(=O)N(C)C1=O	PRMT1 FP inh 43.5 | PRMT1 confirm inactive
CCCCn1c(NC(=O)c2ccco2)c(C(=O)OCC)c2nc3ccccc3nc21	PRMT1 FP inh 40.8 | PRMT1 confirm inactive
COc1ccc(CN2C(=O)NC(=O)/C(=C\c3cc(OC)c(OC)c(OC)c3)C2=O)cc1	none
COc1ccc2c(c1)C13CCCC[C@@H]1C(C2)N(C)CC3 (some centres not stated)	PRMT1 FP inh 135.9 | PRMT1 confirm inactive
COc1ccc(C=C2C(=O)N(C)C(=O)N(C)C2=O)cc1CSc1ccccn1	none
CCc1ccc(N2C(=O)NC(=O)/C(=C/c3cccn3CCOc3ccc(C)cc3)C2=O)cc1	none
CC1=NNC(=O)C1Br (configuration not stated)	PRMT1 FP inh 49.9 | PRMT1 confirm 73.6
CN(C)c1nc(-c2ccccc2)[n+](C)s1	PRMT1 FP inh 34.0 | PRMT1 confirm 21.6
COC1=CC=C2[C@H]3Cc4ccc(OC)c5c4[C@@]2(CCN3C)[C@H]1O5	none
CCOC(=O)c1cc(CC)sc1/N=C/c1c(O)[nH]c(=S)[nH]c1=O	PRMT1 FP inh 81.5 | PRMT1 confirm inactive
COc1ccccc1/C=C1\C(=O)NC(=S)N(c2ccccc2)C1=O	PRMT1 FP inh 38 | PRMT1 confirm 21
CCOP(=O)(OCC)C(c1ccccc1)N(C)C=O (configuration not stated)	none
CCOc1cc2c(cc1OCC)-n1cccc1C(c1ccc(OC)c(O)c1)NC2 (configuration not stated)	none
Oc1ccc(C2=CCNCC2)cc1O	PRMT1 FP inh 25.1 | PRMT1 confirm 28.5
COc1ccc(C2=NCC(=S)Nc3ccc(Cl)cc32)cc1Cl	PRMT1 FP inh 40.2 | PRMT1 confirm inactive
O=C1NC(=O)N(c2ccccc2)C(=O)/C1=C/c1ccc(Sc2ccccc2)o1	none (no result: rCAG RNA binder, PRMT1 FP inh, SIAE primary, mABHD4 FP)
CN(CC=CCN(C)P(=S)(N1CC1)N1CC1)P(=S)(N1CC1)N1CC1	PRMT1 FP inh 51.5 | PRMT1 confirm inactive
CC(=O)OC1(c2ccccc2)CCN(C)C(C)C1C (configuration not stated)	none
FCCN(CCF)c1cccc(Cl)c1	none (no result: HTRA1 inhibitor)
C[N+](C)(C)CC1CCCC(C[N+](C)(C)C)C1=O (configuration not stated)	none
O=C1NC(=O)N(CCc2ccc(F)cc2)C(=O)/C1=C/c1ccco1	rCAG RNA binder 73.8, PRMT1 FP inh 35.4 | PRMT1 confirm inactive
O=[N+]([O-])c1ccc(NCCCN2CCOCC2)nc1	none
